# Data reported in ChEMBL document CHEMBL1148723, “Structure-based rational design of beta-hairpin peptides from discontinuous epitopes of cluster of differentiation 2 (CD2) protein to modulate cell adhesion interaction” (J Med Chem, 2007).
# Activity calls are given as the source filed them. The calls are words filed in the database; no cut-off is given here. Peptide text beside a SMILES is read from it.
# Key:
# [1] = system: Erythrocyte; test: Inhibition of CD2-CD58 interaction assessed as inhibition of E-rosette formation between Jurkat cells and sheep RBCs at 200 uM; assay type: cell-based; set-up: Activity: scale not given: the % may be the effect or the level left
# How it was run: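 E-rosetting: test peptide added first to AET-treated sheep red blood cells (CD58-expressing), then an equal amount of Jurkat T cells (CD2-expressing). Cells with five or more bound SRBCs scored as rosettes. Read-out is % inhibition of rosette formation versus untreated cells, mean of three independent experiments; anti-CD58 antibody as positive control.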
# [2] = system: Jurkat (Homo sapiens); test: Inhibition of ICAM1-LFA1 mediated adhesion in Jurkat cells
# [3] = system: Jurkat; test: Inhibition of CD2-CD58 interaction assessed as inhibition of adhesion between Jurkat cells and Caco-2 cells at 90 uM; assay type: cell-based; conditions: Homo sapiens
# How it was run: (§1)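 Lymphocyte–epithelial adhesion: peptide added to confluent Caco-2 monolayer (hCD58), then BCECF-labelled Jurkat cells (hCD2). 45 min at 37 °C, nonadherent cells washed off with PBS, bound Jurkat cells lysed with Triton X-100, lysate fluorescence read. Result expressed as % inhibition versus untreated, mean of three independent experiments.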
# [4] = system: Jurkat; test: Inhibition of CD2-CD58 interaction assessed as inhibition of adhesion between Jurkat cells and Caco-2 cells; assay type: cell-based; conditions: Homo sapiens, dose or concentration not given here; how it was run: as §1
compound,measurement,setting,value
CC[C@H](C)[C@H](NC(=O)[C@H](CCCCN)NC(=O)[C@@H](N)Cc1c[nH]c2ccccc12)C(=O)N[C@@H](CC(=O)O)C(=O)N[C@@H](CC(=O)O)C(=O)N[C@H](C(=O)N[C@H](C(=O)N[C@@H](CC(=O)O)C(=O)N[C@@H](Cc1ccc(O)cc1)C(=O)N[C@H](C(=O)N[C@@H](CO)C(=O)N[C@H](C(=O)O)C(C)C)[C@@H](C)CC)[C@@H](C)O)[C@@H](C)CC (H-WKIDDITDYISV-OH),inhibition,[1],35%
CC[C@H](C)[C@@H]1NC(=O)[C@H](CC(=O)O)NC(=O)[C@H](CC(=O)O)NC(=O)[C@H](N)C(C)(C)SSC[C@H](C(=O)O)NC(=O)[C@H](CC(=O)O)NC(=O)[C@H](Cc2ccc(O)cc2)NC(=O)[C@H]([C@@H](C)CC)NC(=O)[C@H](CO)NC(=O)[C@H](C(C)C)NC(=O)[C@H](CCCCN)NC(=O)[C@H](CCC(=O)O)NC(=O)[C@H](Cc2c[nH]c3ccccc23)NC(=O)[C@H](CCCCN)NC1=O,Activity,[2],inactive
same,inhibition,[3],50%
same,inhibition,[1],40%
CC[C@H](C)[C@@H]1NC(=O)[C@H](CCCCN)NC(=O)[C@H](N)C(C)(C)SSC[C@H](C(=O)O)NC(=O)[C@H](CO)NC(=O)[C@H]([C@@H](C)CC)NC(=O)[C@H](Cc2ccc(O)cc2)NC(=O)[C@H](CC(=O)O)NC(=O)[C@H]([C@@H](C)O)NC(=O)[C@H]([C@@H](C)CC)NC(=O)[C@H](CC(=O)O)NC(=O)[C@H](CC(=O)O)NC1=O,Activity,[2],inactive
same,inhibition,[3],60%
same,Activity,[1],45%
CC[C@H](C)[C@H](N)C(=O)N[C@@H](CC(=O)O)C(=O)N[C@@H](CC(=O)O)C(=O)N[C@H](C(=O)N[C@@H](CCCCN)C(=O)N[C@@H](Cc1c[nH]c2ccccc12)C(=O)N[C@@H](CCC(=O)O)C(=O)N[C@@H](CCCCN)C(=O)N[C@H](C(=O)N[C@@H](CO)C(=O)N[C@H](C(=O)N[C@@H](Cc1ccc(O)cc1)C(=O)N[C@@H](CC(=O)O)C(=O)N[C@H](C(=O)O)[C@@H](C)O)[C@@H](C)CC)C(C)C)[C@@H](C)CC (H-IDDIKWEKVSIYDT-OH),inhibition,[4],30%
CC[C@H](C)[C@@H]1NC(=O)[C@H](CC(=O)O)NC(=O)[C@H](CC(=O)O)NC(=O)[C@H]([C@@H](C)CC)NC(=O)[C@H](CCCCN)NC(=O)[C@H](N)C(C)(C)SSC[C@H](C(=O)O)NC(=O)[C@H](CO)NC(=O)[C@H]([C@@H](C)CC)NC(=O)[C@H](Cc2ccc(O)cc2)NC(=O)[C@H](CC(=O)O)NC(=O)[C@H]([C@@H](C)O)NC(=O)[C@H](CCCCN)NC(=O)[C@H](CC(=O)O)NC1=O,inhibition,[1],25%
CC[C@H](C)[C@@H]1NC(=O)[C@H](CC(=O)O)NC(=O)[C@H](CC(=O)O)NC(=O)[C@H](N)C(C)(C)SSC[C@@H](C(=O)O)NC(=O)[C@H](CC(=O)O)NC(=O)[C@H](Cc2ccc(O)cc2)NC(=O)[C@H]([C@@H](C)CC)NC(=O)[C@H](CO)NC(=O)[C@H](C(C)C)NC(=O)[C@H](Cc2c[nH]c3ccccc23)NC(=O)[C@H](CCCCN)NC1=O,inhibition,[1],30%
CC[C@H](C)[C@H](NC(=O)[C@H](CC(=O)O)NC(=O)[C@H](CC(=O)O)NC(=O)[C@@H](NC(=O)[C@H](CCCCN)NC(=O)[C@@H](N)Cc1c[nH]c2ccccc12)[C@@H](C)CC)C(=O)N[C@@H](CC(=O)O)C(=O)N[C@@H](CCCCN)C(=O)N[C@H](C(=O)N[C@@H](CC(=O)O)C(=O)N[C@@H](Cc1ccc(O)cc1)C(=O)N[C@H](C(=O)N[C@@H](CO)C(=O)N[C@H](C(=O)O)C(C)C)[C@@H](C)CC)[C@@H](C)O (H-WKIDDIDKTDYISV-OH),inhibition,[1],15%
